# Results from different studies.
# Lines come from different studies, so protocols differ.
# HDAC10: Polyamine deacetylase HDAC10 (HDAC10, Homo sapiens, UniProt Q969S8)
# CSNK1A1: Casein kinase I isoform alpha (CSNK1A1, Homo sapiens, UniProt P48729)
# SLC22A12: Solute carrier family 22 member 12 (SLC22A12, Homo sapiens, UniProt Q96S37)
# PLA2G6: 85/88 kDa calcium-independent phospholipase A2 (PLA2G6, Homo sapiens, UniProt O60733)
# HDAC7: Histone deacetylase 7 (HDAC7, Homo sapiens, UniProt Q8WUI4)
Structure (SMILES),target,test,setting,IC50 [nM]
O=C1CCC(N2C(=O)c3cccc(NCC(=O)OCCCCc4cn(CCCCCCN5CCc6c(c7ccccc7n6Cc6ccc(C(=O)NO)cc6)C5)nn4)c3C2=O)C(=O)N1 (centres unmarked),HDAC10,"enzyme activity, inhibitor, fluorescence",,17
Fc1ccc(-c2nn3cc(C(F)(F)F)ccc3c2-c2ccncc2)cc1,CSNK1A1,"enzyme activity, inhibitor, ADP detection",,> 15000
O=C(O)/C=C/c1nccc2c3ccccc3n(Cc3ccc(Br)c4ccccc34)c12,SLC22A12,"transporter uptake, inhibitor, radiometric",,3020
O=C(CCCCCCCCO)C(F)(F)F,PLA2G6,"enzyme activity, inhibitor",,12700
O=C(CNc1cccc2c1C(=O)N(C1CCC(=O)NC1=O)C2=O)NCCCCCCN1CCc2c(c3ccccc3n2Cc2ccc(C(=O)NO)cc2)C1 (centres unmarked),HDAC10,"enzyme activity, inhibitor, fluorescence",,22
O=C(NS(=O)(=O)c1ccccc1)c1cc2ccccc2n1Cc1ccc(Br)c2ccccc12,SLC22A12,"transporter uptake, inhibitor, radiometric",,12000
COc1c(Cl)cccc1Nc1c(-c2ccncc2OC[C@@H]2COCCO2)[nH]c2c1C(=O)NCC2,"Epithelial discoidin domain-containing receptor 1 (DDR1, Homo sapiens, UniProt Q08345)","ligand displacement, TR-FRET",,110
O=C(c1ccc(OCCN2CCCCC2)cc1)c1c(-c2ccc(O)cc2)sc2cc(O)ccc12,"Angiotensin-converting enzyme (Mus musculus, UniProt P09470)","enzyme activity, inhibitor",,88600
O=C(NO)c1ccc(Cn2cnc3c(Nc4cccc([N+](=O)[O-])c4)ncnc32)cc1,HDAC7,"enzyme activity, inhibitor",,117
c1ccc(Cc2[nH]nc(-c3ccccn3)c2-c2ccnc3ccccc23)cc1,CSNK1A1,"enzyme activity, inhibitor, ADP detection",,3500
COc1ccc(N(Cc2csc(-c3ccccc3)n2)C(=O)CCCCCC(=O)NO)cc1,HDAC7,"enzyme activity, inhibitor",,> 10000
CC(C)C1=CC2=CC(=O)[C@H]3C(C)(C)CCC[C@]3(C)C2=C(O)C1=O (racemic),"Farnesyl pyrophosphate synthase (FDPS, Homo sapiens, UniProt P14324)","enzyme activity, inhibitor",,120
Oc1ccc2c(-c3ccncc3)c(-c3ccc(F)cc3)nn2c1,CSNK1A1,"enzyme activity, inhibitor, ADP detection",,1600
O=C(NS(=O)(=O)c1ccccc1)c1cc2ccccc2n1Cc1ccc(C2CC2)c2ccccc12,SLC22A12,"transporter uptake, inhibitor, radiometric",,4090
COc1ccc(N(Cc2csc(-c3ccc(C)cc3)n2)C(=O)CCCCCC(=O)NO)cc1,HDAC7,"enzyme activity, inhibitor",,> 10000
O=C(CCCCc1ccc(CO)cc1)C(F)(F)F,PLA2G6,"enzyme activity, inhibitor",,1100
c1ccc(Cn2cc(-c3ccnc4ccccc34)c(-c3ccccn3)n2)cc1,CSNK1A1,"enzyme activity, inhibitor, ADP detection",,5900
O=C(O)CCCCCCCC(=O)C(F)(F)F,PLA2G6,"enzyme activity, inhibitor",,352000
CN1CCC(CNc2ccc3ncc(-c4cccc(OC(F)(F)F)c4)n3n2)CC1,"Beta-2 adrenergic receptor (ADRB2, Homo sapiens, UniProt P07550)","cAMP, antagonist",,8310
c1ccc(-c2[nH]ccc2-c2ccnc3ccccc23)nc1,CSNK1A1,"enzyme activity, inhibitor, ADP detection",,> 30000
CCCc1ccn2c(-c3ccncc3)c(-c3ccc(F)cc3)nc2c1,CSNK1A1,"enzyme activity, inhibitor, ADP detection",,970
CCc1oc2cc(F)c(F)cc2c1C(=O)c1cc(Br)c(O)c(Br)c1,SLC22A12,"transporter uptake, inhibitor, radiometric",oocytes,245
Oc1ccn2nc(-c3ccc(F)cc3)c(-c3ccncc3)c2c1,CSNK1A1,"enzyme activity, inhibitor, ADP detection",,840
CC(C)(O)c1coc(S(=O)(=O)NC(=O)c2cc3ccccc3n2Cc2ccc(Br)c3ccccc23)c1,SLC22A12,"transporter uptake, inhibitor, radiometric",,9760
Fc1ccc(-c2nc3cc(C4CC4)ccn3c2-c2ccncc2)cc1,CSNK1A1,"enzyme activity, inhibitor, ADP detection",,910
c1ccc(-c2n[nH]cc2-c2ccncc2)nc1,CSNK1A1,"enzyme activity, inhibitor, ADP detection",,2900
O=C(COc1ccc(C2CCC(=O)NC2=O)cc1)NCCCCCCN1CCc2c(c3ccccc3n2Cc2ccc(C(=O)NO)cc2)C1 (centres unmarked),HDAC10,"enzyme activity, inhibitor, fluorescence",,23
Fc1ccc(Cc2[nH]nc(-c3ccccn3)c2-c2ccnc3ccccc23)cc1,CSNK1A1,"enzyme activity, inhibitor, ADP detection",,11000
Cc1ncc(-c2cc3cc(-c4c(C)ccc(O)c4C)cnc3[nH]2)cn1,"Membrane-associated tyrosine- and threonine-specific cdc2-inhibitory kinase (PKMYT1, Homo sapiens, UniProt Q99640)","cell-free assay, TR-FRET",,19
